Test results taken from ChEMBL document CHEMBL4834477, “Synthesis and biological evaluation of novel purinyl quinazolinone derivatives as PI3Kδ-specific inhibitors for the treatment of hematologic malignancies” (Bioorg Med Chem, 2021).

Assays:
[1] = tested on: SU-DHL-5; test: Antiproliferative activity against human SU-DHL-5 cells assessed as cell viability at 10 uM by CellTiter-Glo luminescent cell viability assay (reference value: 100%); format: functional; details: read-out: Activity
[2] = tested on: MOLT-4; test: Antiproliferative activity against human MOLT-4 cells assessed as cell viability at 20 uM by CellTiter-Glo luminescent cell viability assay (reference value: 100%); format: functional; details: read-out: Activity
[3] = target: PI3-kinase p110-alpha/p85-alpha (Homo sapiens, UniProt P42336); test: Inhibition of recombinant human full length N-terminal His-tagged p110alpha/p85alpha expressed in baculovirus expression system measured after 60 mins in presence of ATP by ATP-competitive binding assay
Chain of PI3-kinase p110-alpha/p85-alpha (P27986 whole entry): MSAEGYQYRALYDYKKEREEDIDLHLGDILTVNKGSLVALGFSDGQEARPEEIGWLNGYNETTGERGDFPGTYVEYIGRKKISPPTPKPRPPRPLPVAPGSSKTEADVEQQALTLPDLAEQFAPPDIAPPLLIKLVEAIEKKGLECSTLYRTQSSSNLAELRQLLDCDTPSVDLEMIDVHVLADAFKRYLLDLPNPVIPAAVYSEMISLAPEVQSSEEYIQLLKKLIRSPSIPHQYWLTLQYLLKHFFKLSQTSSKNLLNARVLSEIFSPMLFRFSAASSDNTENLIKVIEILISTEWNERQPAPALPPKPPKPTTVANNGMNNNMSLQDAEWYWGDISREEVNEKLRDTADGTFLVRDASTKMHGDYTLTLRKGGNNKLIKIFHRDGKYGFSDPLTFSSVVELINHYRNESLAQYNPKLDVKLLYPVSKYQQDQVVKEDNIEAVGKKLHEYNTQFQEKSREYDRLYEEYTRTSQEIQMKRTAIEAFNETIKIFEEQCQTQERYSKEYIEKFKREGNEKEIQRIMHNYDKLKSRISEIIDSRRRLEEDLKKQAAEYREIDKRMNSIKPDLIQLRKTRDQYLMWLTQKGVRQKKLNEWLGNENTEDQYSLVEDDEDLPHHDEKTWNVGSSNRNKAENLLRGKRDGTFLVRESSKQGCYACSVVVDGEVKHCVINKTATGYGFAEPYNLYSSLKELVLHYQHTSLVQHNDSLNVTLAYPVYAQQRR
Chain of PI3-kinase p110-alpha/p85-alpha (P42336 whole entry): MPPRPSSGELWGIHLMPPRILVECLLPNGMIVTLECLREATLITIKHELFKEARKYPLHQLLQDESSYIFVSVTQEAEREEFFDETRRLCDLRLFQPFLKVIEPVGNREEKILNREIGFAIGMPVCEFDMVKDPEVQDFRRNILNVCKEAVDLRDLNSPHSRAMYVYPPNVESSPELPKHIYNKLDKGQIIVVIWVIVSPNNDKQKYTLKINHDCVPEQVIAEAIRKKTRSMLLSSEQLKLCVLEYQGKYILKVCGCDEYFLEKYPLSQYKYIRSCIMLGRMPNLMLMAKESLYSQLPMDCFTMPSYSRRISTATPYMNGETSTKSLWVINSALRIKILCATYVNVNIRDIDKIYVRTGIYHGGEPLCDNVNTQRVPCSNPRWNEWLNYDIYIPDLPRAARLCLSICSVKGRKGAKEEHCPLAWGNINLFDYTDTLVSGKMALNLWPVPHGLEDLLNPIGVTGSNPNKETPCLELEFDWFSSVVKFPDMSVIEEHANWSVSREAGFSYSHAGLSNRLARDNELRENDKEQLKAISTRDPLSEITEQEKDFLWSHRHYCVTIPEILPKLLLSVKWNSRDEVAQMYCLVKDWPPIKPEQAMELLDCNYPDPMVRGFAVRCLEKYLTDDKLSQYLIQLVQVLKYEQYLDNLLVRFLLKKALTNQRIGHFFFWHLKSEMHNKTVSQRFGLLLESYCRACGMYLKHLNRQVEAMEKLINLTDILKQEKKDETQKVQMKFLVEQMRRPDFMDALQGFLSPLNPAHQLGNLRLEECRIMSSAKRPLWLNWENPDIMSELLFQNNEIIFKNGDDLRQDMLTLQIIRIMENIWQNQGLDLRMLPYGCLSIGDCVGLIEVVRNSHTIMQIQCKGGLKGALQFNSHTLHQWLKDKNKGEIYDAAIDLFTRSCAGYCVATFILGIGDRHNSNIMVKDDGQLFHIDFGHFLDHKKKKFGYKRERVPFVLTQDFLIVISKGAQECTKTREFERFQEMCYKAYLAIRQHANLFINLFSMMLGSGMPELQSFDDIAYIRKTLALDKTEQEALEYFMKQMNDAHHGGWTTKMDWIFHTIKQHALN
How it was run: (§1)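 SelectScreen ATP-competitive assay using 10-point titration with 1 μM top final compound concentration. Kinase, substrate and ATP mixed in 30 mM HEPES buffer and reacted 60 min. IC50 taken as the mean of three independent experiments.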

[4] = target: Phosphatidylinositol 4,5-bisphosphate 3-kinase catalytic subunit beta isoform (Homo sapiens, UniProt P42338); test: Inhibition of recombinant human full length His-tagged p110beta expressed in baculovirus expression system measured after 60 mins in presence of ATP by ATP-competitive binding assay; how it was run: as §1
Chain of Phosphatidylinositol 4,5-bisphosphate 3-kinase catalytic subunit beta isoform (P42338 whole entry, canonical isoform): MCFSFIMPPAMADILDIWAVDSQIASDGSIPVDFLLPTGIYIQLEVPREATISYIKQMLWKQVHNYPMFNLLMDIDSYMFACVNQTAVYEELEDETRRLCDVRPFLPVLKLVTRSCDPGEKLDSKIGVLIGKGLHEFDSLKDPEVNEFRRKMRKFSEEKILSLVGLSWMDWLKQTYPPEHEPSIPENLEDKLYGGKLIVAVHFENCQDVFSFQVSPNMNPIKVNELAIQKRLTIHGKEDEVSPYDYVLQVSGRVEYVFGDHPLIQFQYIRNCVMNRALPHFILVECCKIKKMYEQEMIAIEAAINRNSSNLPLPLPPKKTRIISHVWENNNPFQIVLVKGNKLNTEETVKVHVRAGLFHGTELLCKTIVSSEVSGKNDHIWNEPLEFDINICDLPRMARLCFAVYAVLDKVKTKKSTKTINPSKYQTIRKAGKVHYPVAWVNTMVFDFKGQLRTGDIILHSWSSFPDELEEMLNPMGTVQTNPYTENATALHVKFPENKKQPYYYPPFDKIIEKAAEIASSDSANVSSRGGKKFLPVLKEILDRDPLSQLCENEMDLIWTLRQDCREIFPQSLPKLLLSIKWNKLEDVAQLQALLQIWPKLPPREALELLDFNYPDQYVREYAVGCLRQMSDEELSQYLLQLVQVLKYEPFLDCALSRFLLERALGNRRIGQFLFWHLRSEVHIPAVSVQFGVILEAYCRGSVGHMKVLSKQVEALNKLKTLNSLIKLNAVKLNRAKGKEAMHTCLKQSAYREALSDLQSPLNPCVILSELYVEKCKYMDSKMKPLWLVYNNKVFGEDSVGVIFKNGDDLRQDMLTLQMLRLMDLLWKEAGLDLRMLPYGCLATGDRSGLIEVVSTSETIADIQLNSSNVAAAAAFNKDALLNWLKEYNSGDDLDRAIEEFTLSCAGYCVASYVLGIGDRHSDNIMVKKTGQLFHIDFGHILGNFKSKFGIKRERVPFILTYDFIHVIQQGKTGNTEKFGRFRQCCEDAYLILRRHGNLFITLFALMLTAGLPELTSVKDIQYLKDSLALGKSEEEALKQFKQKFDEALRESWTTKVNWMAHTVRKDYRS

[5] = target: Phosphatidylinositol 4,5-bisphosphate 3-kinase catalytic subunit gamma isoform (Homo sapiens, UniProt P48736); test: Inhibition of recombinant human full length His-tagged p110gamma expressed in baculovirus expression system measured after 60 mins in presence of ATP by ATP-competitive binding assay; how it was run: as §1
Chain of Phosphatidylinositol 4,5-bisphosphate 3-kinase catalytic subunit gamma isoform (P48736 whole entry, canonical isoform): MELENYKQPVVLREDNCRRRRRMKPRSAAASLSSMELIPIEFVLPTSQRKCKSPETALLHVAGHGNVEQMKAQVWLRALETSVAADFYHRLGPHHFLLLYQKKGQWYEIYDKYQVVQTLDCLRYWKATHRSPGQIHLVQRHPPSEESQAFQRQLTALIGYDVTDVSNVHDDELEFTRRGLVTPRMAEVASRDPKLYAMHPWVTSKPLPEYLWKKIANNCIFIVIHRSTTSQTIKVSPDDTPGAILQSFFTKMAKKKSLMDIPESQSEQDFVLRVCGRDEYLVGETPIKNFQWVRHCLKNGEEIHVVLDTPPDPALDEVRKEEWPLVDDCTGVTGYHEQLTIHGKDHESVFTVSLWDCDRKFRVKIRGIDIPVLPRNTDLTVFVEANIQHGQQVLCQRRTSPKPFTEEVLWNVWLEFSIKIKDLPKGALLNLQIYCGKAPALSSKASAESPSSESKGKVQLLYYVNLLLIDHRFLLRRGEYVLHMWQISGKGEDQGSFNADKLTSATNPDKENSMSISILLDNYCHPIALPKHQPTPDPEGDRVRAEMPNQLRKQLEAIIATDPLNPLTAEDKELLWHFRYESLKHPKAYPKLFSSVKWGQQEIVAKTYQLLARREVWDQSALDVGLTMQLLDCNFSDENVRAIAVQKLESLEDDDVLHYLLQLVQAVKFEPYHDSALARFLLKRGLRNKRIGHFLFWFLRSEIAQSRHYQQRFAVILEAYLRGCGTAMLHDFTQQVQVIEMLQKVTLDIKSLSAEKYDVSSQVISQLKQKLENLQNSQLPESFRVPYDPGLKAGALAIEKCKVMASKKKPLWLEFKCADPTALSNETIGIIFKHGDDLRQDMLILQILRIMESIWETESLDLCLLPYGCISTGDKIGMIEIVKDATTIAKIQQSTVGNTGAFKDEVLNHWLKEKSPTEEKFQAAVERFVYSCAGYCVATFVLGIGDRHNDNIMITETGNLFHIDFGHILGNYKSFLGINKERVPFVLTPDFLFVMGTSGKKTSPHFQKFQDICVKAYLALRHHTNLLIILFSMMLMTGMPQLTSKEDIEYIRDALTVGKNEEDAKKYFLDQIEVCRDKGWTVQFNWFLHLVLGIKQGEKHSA

[6] = target: PI3-kinase p110-delta/p85-alpha (Homo sapiens, UniProt O00329); test: Inhibition of recombinant human full length His-tagged p110delta/p85alpha expressed in baculovirus expression system measured after 60 mins in presence of ATP by ATP-competitive binding assay; how it was run: as §1
Chain of PI3-kinase p110-delta/p85-alpha (P27986 whole entry): as the sequence (P27986 whole entry) above
Chain of PI3-kinase p110-delta/p85-alpha (O00329 whole entry): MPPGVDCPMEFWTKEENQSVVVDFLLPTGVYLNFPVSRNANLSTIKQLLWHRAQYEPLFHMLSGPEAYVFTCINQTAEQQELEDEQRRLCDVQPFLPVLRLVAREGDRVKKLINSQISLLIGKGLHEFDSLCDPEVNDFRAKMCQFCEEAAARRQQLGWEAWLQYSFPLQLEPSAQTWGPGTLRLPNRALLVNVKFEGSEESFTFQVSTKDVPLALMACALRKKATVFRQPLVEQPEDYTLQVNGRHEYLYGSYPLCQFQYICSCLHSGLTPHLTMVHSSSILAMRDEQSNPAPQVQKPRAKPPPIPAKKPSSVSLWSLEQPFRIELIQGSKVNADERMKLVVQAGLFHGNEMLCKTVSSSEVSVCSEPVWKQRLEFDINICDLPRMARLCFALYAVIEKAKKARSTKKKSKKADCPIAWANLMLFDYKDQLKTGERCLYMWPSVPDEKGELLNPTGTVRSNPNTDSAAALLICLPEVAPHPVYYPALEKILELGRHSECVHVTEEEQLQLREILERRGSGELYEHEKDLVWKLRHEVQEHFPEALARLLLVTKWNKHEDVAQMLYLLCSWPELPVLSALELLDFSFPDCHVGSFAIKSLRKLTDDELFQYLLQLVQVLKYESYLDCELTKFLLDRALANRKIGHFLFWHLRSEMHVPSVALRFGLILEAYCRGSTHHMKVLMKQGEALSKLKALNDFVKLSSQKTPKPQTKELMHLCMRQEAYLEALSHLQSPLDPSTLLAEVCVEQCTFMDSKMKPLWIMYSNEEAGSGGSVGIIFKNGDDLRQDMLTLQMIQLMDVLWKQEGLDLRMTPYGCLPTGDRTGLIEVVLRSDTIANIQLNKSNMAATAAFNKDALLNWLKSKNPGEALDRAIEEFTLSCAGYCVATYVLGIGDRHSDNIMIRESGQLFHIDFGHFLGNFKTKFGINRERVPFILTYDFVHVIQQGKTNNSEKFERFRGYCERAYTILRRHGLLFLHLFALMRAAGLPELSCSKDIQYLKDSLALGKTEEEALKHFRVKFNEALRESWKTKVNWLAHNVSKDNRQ

[7] = species on record: Homo sapiens; test: Selectivity ratio of IC50 for recombinant human full length His-tagged p110gamma expressed in baculovirus expression system to IC50 for recombinant human full length His-tagged p110delta/p85alpha expressed in baculovirus expression system

SMILES | IC50 [3] [nM] | IC50 [4] [nM] | IC50 [5] [nM] | IC50 [6] [nM] | Ratio IC50 [7] | viability at 10 µM [1] [%] | viability at 20 µM [2] [%]
CC(C)[C@H](Nc1ncnc2nc[nH]c12)c1nc2cccc(Cl)c2c(=O)n1-c1ccccc1 | 356 | 1040 | 62.5 | 0.5 | 125 | 29.7 | 56.4
O=c1c2c(F)cccc2nc([C@@H](Nc2ncnc3nc[nH]c23)C2CCC2)n1-c1ccccc1 | 879 | 854 | 155 | 2.05 | 75.6 | 43 | 76.5
O=c1c2cc(F)ccc2nc([C@@H](Nc2ncnc3nc[nH]c23)C2CC2)n1-c1ccccc1 | 295 | 200 | 29.2 | 1.09 | 26.8 | 24.4 | 68.1
O=c1c2c(Cl)cccc2nc([C@@H](Nc2ncnc3nc[nH]c23)C2CCC2)n1-c1ccccc1 | 490 | 470 | 63.8 | 1.7 | 37.5 | 52.8 | 54.7
C[C@H](Nc1ncnc2nc[nH]c12)c1nc2cccc(F)c2c(=O)n1-c1ccccc1 | 152 | 145 | 15.3 | 0.5 | 30.6 | 46.1 | 63.7
C[C@H](Nc1ncnc2nc[nH]c12)c1nc2cccc(N)c2c(=O)n1-c1ccccc1 | 127 | 250 | 7.5 | 0.4 | 18.8 | 36.9 | 80.9
O=c1c2c(Cl)cccc2nc([C@@H](Nc2ncnc3nc[nH]c23)C2CC2)n1-c1ccccc1 | 205 | 87.6 | 10.4 | 0.6 | 17.3 | 36.7 | 56.5

More lines, main results first:

IC50 [3] [nM] | IC50 [4] [nM] | IC50 [5] [nM] | IC50 [6] [nM] | Ratio IC50 [7] | SMILES | viability at 10 µM [1] [%] | viability at 20 µM [2] [%]
301 | 129 | 18.3 | 0.5 | 36.6 | CCC[C@H](Nc1ncnc2nc[nH]c12)c1nc2cccc(Cl)c2c(=O)n1-c1ccccc1 | 29.3 | 24.7
878 | 1670 | 313 | 1.82 | 172 | CC(C)[C@H](Nc1ncnc2nc[nH]c12)c1nc2cccc(F)c2c(=O)n1-c1ccccc1 | 63.4 | 86.2
475 | 287 | 24.7 | 1.3 | 19 | CC[C@H](Nc1ncnc2nc[nH]c12)c1nc2cccc(N)c2c(=O)n1-c1ccccc1 | 45.8 | 83.6
385 | 440 | 72.2 | 1.08 | 66.8 | CCC[C@H](Nc1ncnc2nc[nH]c12)c1nc2cccc(F)c2c(=O)n1-c1ccccc1 | 34.4 | 60.7
369 | 562 | 24.7 | 1.07 | 23.1 | Nc1cccc2nc([C@@H](Nc3ncnc4nc[nH]c34)C3CC3)n(-c3ccccc3)c(=O)c12 | 23.5 | 65.8
326 | > 1000 | 56.3 | 3.23 | 17.4 | CCC[C@H](Nc1ncnc2nc[nH]c12)c1nc2cccc(C(F)(F)F)c2c(=O)n1-c1ccccc1 | 36.4 | 52.2
